Here are results for one compound from ChEMBL document CHEMBL1944514, “Fluorescence detection of single nucleotide polymorphisms using nucleic acid probe containing tricyclic base-linked acyclonucleoside” (Bioorg Med Chem Lett, 2012).

Active and inactive are the calls of the source. The calls are words filed in the database; no cut-off is given here.

What all share (type): nucleic-acid assay
Test [1] concerns Nucleic Acid. Briefly: Binding affinity to 3'-r(CUUCCAGUUGCAUAGAGA)-5' RNA assessed as change in melting temperature by spectrophotometry.
The test system of test [2] is Nucleic Acid. Briefly: Binding affinity to 3'-r(CUUCCAGUUACAUAGAGA)-5' RNA assessed as fluorescence quenching measured post UV-irradiation by visual analysis. The gist of the method:
(§1)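 Solutions of the N-containing probe/RNA target duplex in Tm buffer were irradiated with a handheld UV lamp at 254, 302 or 365 nm. The emitted colour was judged by eye from photographs.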

The test system of test [3] is Nucleic Acid. Description: Binding affinity to 3'-r(CUUCCAGUUUCAUAGAGA)-5' RNA assessed as change in melting temperature by spectrophotometry.
Test [4] has as its system Nucleic Acid. Briefly: Binding affinity to 3'-r(CUUCCAGUUUCAUAGAGA)-5' RNA assessed as fluorescence quenching measured post UV-irradiation by visual analysis. The gist of the method: as §1
The subject of test [5] is Nucleic Acid. Briefly: Binding affinity to 3'-r(CUUCCAGUUUCAUAGAGA)-5' RNA assessed as fluorescence quenching by spectrophotometry.
Test [6] concerns Nucleic Acid. Briefly: Binding affinity to 3'-r(CUUCCAGUUCCAUAGAGA)-5' RNA assessed as change in melting temperature by spectrophotometry.
The subject of test [7] is Nucleic Acid. Description: Binding affinity to 3'-r(CUUCCAGUUACAUAGAGA)-5' RNA assessed as change in melting temperature by spectrophotometry.
Test [8] concerns Nucleic Acid. Briefly: Binding affinity to 3'-r(CUUCCAGUUGCAUAGAGA)-5' RNA assessed as fluorescence quenching by spectrophotometry.
Test [9] concerns Nucleic Acid. Briefly: Binding affinity to 3'-r(CUUCCAGUUCCAUAGAGA)-5' RNA assessed as fluorescence quenching by spectrophotometry.
The subject of test [10] is Nucleic Acid. Description: Binding affinity to 3'-r(CUUCCAGUUACAUAGAGA)-5' RNA assessed as fluorescence quenching by spectrophotometry.

The ΔTm is the change in melting temperature against a reference sample. As for `Cc1cn([C@H]2C[C@H](OP(=O)(O)OC[C@H]3O[C@@H](n4ccc(N)nc4=O)C[C@@H]3OP(=O)(O)OC[C@H]3O[C@@H](n4cnc5c(N)ncnc54)C[C@@H]3OP(=O)(O)OC[C@H]3O[C@@H](n4cnc5c(N)ncnc54)C[C@@H]3OP(=O)(O)OC[C@H]3O[C@@H](n4cc(C)c(=O)[nH]c4=O)C[C@@H]3OP(=O)(O)OC[C@H](Cn3cnc4cc5c(N)nc(N)nc5nc43)OP(=O)(O)OC[C@H]3O[C@@H](n4cnc5c(=O)[nH]c(N)nc54)C[C@@H]3OP(=O)(O)CC[C@H]3O[C@@H](n4cc(C)c(=O)[nH]c4=O)C[C@@H]3OP(=O)(O)OC[C@H]3O[C@@H](n4cnc5c(N)ncnc54)C[C@@H]3OP(=O)(O)OC[C@H]3O[C@@H](n4cc(C)c(=O)[nH]c4=O)C[C@@H]3OP(=O)(O)OC[C@H]3O[C@@H](n4ccc(N)nc4=O)C[C@@H]3OP(=O)(O)OC[C@H]3O[C@@H](n4cc(C)c(=O)[nH]c4=O)C[C@@H]3OP(=O)(O)OC[C@H]3O[C@@H](n4ccc(N)nc4=O)C[C@@H]3OP(=O)(O)OC[C@H]3O[C@@H](n4cc(C)c(=O)[nH]c4=O)C[C@@H]3O)[C@@H](COP(=O)(O)O[C@H]3C[C@H](n4cnc5c(=O)[nH]c(N)nc54)O[C@@H]3COP(=O)(O)O[C@H]3C[C@H](n4cnc5c(=O)[nH]c(N)nc54)O[C@@H]3COP(=O)(O)O[C@H]3C[C@H](n4cnc5c(N)ncnc54)O[C@@H]3COP(=O)(O)O[C@H]3C[C@H](n4cnc5c(N)ncnc54)O[C@@H]3COP(=O)(O)O[C@H]3C[C@H](n4cnc5c(=O)[nH]c(N)nc54)O[C@@H]3CO)O2)c(=O)nc1N`, the ΔTm in test [1] is -0.9 °C; in [3] it was 1 °C; in test [6], -0.8 °C. In addition, the result in test [2], in test [7] and in test [10] was inactive. Moreover, the result in test [4], in test [5], in test [8] and in [9] was Active.
